Shown is part of a subset that was picked to be rich in hits.
HUVEC prolif 384: human endothelial cell proliferation inhibition; AID 648; viability, % at 10 µM (by protocol); HUVEC proliferation, CellTiter-Glo luminescence, 72 h; hits give low values; 1.1% of 86,000 active;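 active = viability at or below 30%; inactive = viability above 30%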;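 also: 100% = median luminescence of DMSO-only cell control wells on each plate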
H69AR growth 86K: blocks growth of human H69AR lung tumor cells; AID 598; viability, % at 10 µM; 6% of 85,000 active; H69AR lung tumor viability, ATP luminescence, 72 h; hits give low values;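 active = viability at or below 40%; inactive = viability above 40%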;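 also: multidrug resistant small cell line overexpressing MRP-1 efflux transporter; 100% = mean luminescence of untreated control wells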
bCat KO growth: beta-catenin-lacking colon tumor cell growth suppression | AID 818 | HCT116 beta-catenin knockout viability, CellTiter-Glo, 60 h; hits give low values | viability, % at 10 µM | 1.5% of 140,000 active;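 active = viability at or under a set limit, the compound median less 4 SD, cut at about 6% in these data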;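 also: 0% = Hyamine 1622 control at 20 µM and 100% = untreated cell control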
HCT116 PTEN-null: suppresses growth of cells with PTEN deletion | HCT116 PTEN-null viability, CellTiter-Glo, 60 h; hits give low values | viability, % at 10 µM | 1.2% of 140,000 active;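 active = viability at or below a set limit, 4 SD under the median of all tested compounds, cut at about 3.7% in these data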;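 also: PTEN knockout HCT116 line with beta catenin targeted HCT116 as companion control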
Fibroblast inh: blocks proliferation of human lung fibroblasts | viability, % at 10 µM | 1.1% of 85,000 active | LL 47 human lung fibroblast viability, ATP luminescence; hits give low values;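 active = viability at or below 50% in the single dose screen; inactive = viability above 50%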;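 also: compound exposure lasted 72 h before the ATP readout; 100% = median luminescence of untreated cell-only wells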
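test system = LL 47 human lung fibroblasts | amount = 1,150 fibroblasts seeded per well | medium = 15% FBS in IMEM | times = overnight cell rest, 72 h compound treatment at 37 °C | measured by = CellTiter-Glo luminescence measuring cellular ATP | read-out = viability percentage against median untreated-cell control | benchmarks = cell-only wells, no compound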
* = called active by the depositor; / = no result given.

SMILES | HUVEC prolif 384 | H69AR growth 86K | bCat KO growth | HCT116 PTEN-null | Fibroblast inh
COc1ccc(CCn2c(N3CCOCC3)nc3c2c(=O)[nH]c(=O)n3C)cc1 | 89 | 25* | 96 | 91 | 92
COc1ccc2c(C)nc(Nc3nc(C)c(C)c(=O)[nH]3)nc2c1 | 14* | 31* | 1.7* | 1.6* | 13*
Cc1[nH]nc2c1C(c1cc(Br)cs1)C(C#N)=C(N)O2 (stereo not given) | / | / | 2.0* | 2.1* | /
O=C(/C=C/c1ccc([N+](=O)[O-])cc1)c1cccnc1 | / | / | 1.4* | 1.6* | /
CCN(CC)S(=O)(=O)c1ccc(S(=O)(=O)Nc2ccc3c(c2)oc2ccccc23)cc1 | 63 | 33* | 77 | 75 | 97
CCc1sc(NC(=O)c2cc3ccccc3oc2=O)nc1-c1cccs1 | / | / | 93 | 94 | /
CCOc1ccc(-n2c(N)c(C(=O)NCc3ccco3)sc2=S)cc1 | 102 | 90 | 85 | 77 | 97
CCCC1=C(C(=O)OCC)C(/C=C/c2ccccc2)n2ncnc2N1 (stereo not given) | 62 | 19* | 30 | 32 | 43*
Cc1cc(N)n2ncc(-c3ccc(F)cc3)c2n1 | 79 | 69 | 80 | 93 | 81
Cc1ccc(NC(=O)COC(=O)C2(c3ccc(Cl)cc3)CCCC2)cc1 | / | / | 79 | 59 | /
CSc1ccc(Cl)c(C(=O)OCC(=O)N2CCOCC2)c1 | 110 | 104 | 103 | 95 | 100
c1ccc(CSc2nnc(-c3cccnc3)o2)cc1 | 87 | 34* | 96 | 101 | 100
CCOc1ccc2nc(NC(=O)CN3CCC(n4nnc5cc(C(F)(F)F)ccc54)CC3)sc2c1 | 86 | 38* | 65 | 64 | 89
CCOC(=O)Nc1ccc2c(c1)Nc1ccccc1S2 | 51 | 95 | 84 | 76 | 93
O=C(N1CCOCC1)N1CCCN(C(=O)N2CCOCC2)CC1 | 92 | 36* | 104 | 103 | 100
CCCCCn1c(CN2CCN(c3cccc(Cl)c3)CC2)nc2c1c(=O)[nH]c(=O)n2C | 64 | 39* | 60 | 48 | 84
COc1ccc(-c2n[nH]c(C)c2-c2cc(OC)ccc2O)cc1 | 95 | 99 | 113 | 99 | 99
COCCOC(=O)C1=C(C)NC2=C(C(=O)CC(C)(C)C2)C1c1cc2c(cc1Br)OCO2 (stereo not given) | 107 | 90 | / | / | 103
COc1ccc(NC(=O)c2nc[nH]c2C(=O)Nc2ccccc2C)cc1 | 53 | 20* | 17 | 16 | 66
COc1cc(Nc2ccc(C)cc2)c([N+](=O)[O-])nc1[N+](=O)[O-] | 42 | 6.2* | 23 | 21 | 39*
CC(=O)OCCCNc1cc(Sc2ccc(C)cc2)c2nonc2c1[N+](=O)[O-] | / | / | 3.6* | 3.8* | /
COc1ccc(N2CCN(S(=O)(=O)c3cccc(C(F)(F)F)c3)CC2)cc1 | 105 | 100 | 100 | 99 | 98
Cc1ccc(NC2=C(Cl)C(=O)OC2OC(=O)c2ccco2)c(C)c1 (stereo not given) | 81 | 51 | 53 | 57 | 94
CCc1ccc2c(c1)[C@]1(C(=O)N2)[C@@H]2C(=O)N(Cc3ccccc3)C(=O)[C@@H]2[C@@H]2CCCN21 | 86 | 91 | 90 | 86 | 92
CCCOC(=O)c1ccc(Nc2nc(C)cc(=O)[nH]2)cc1 | 94 | 17* | 94 | 94 | 106
SMILES | HUVEC prolif 384 | H69AR growth 86K | bCat KO growth | HCT116 PTEN-null | Fibroblast inh
COc1ccc(/C=C(\C#N)c2nc3ccc(C)cc3[nH]2)cc1Oc1ccc(C(F)(F)F)cc1[N+](=O)[O-] | / | / | 1.5* | 1.3* | /
Cc1cccc(C)c1NC(=O)C1(N2C(=O)CC2c2ccccc2)CCCCC1 (stereo not given) | / | / | 78 | 84 | /
O=S(=O)(Nc1cnc2ccccc2c1)N1CCCCCC1 | 69 | 55 | 82 | 82 | 90
COc1ccc(-c2oc(/N=C/N3CCOCC3)c(C#N)c2-c2ccc(OC)cc2)cc1 | 94 | 91 | 93 | 87 | 92
CCC(=O)n1nc(-c2ccc(Cl)cc2)nc1NCc1ccccc1 | 45 | 17* | 10 | 10 | 52
CCn1c2ccccc2c2cc(Nc3cc(C)nc4ncnn34)ccc21 | 30* | 31* | 15 | 10 | 45*
O=C(Cc1cccs1)OCC(=O)c1ccco1 | 92 | 81 | 89 | 97 | 92
CCCc1nnc(NC(=O)c2c(O)c3cccc4c3n(c2=O)CCC4)s1 | 108 | 6.0* | / | / | 97
CC(=O)N1N=C(c2ccc(C)o2)CC1c1ccc(Br)cc1 (stereo not given) | / | / | 102 | 97 | /
CC1C/C(=C\c2cccnc2)C(=O)/C(=C/c2cccnc2)C1 (stereo not given) | / | / | 2.7* | 2.1* | /
Cc1cc2ccccc2c(=O)n1CC(=O)N(C)c1ccc(F)cc1 | 96 | 76 | 112 | 104 | 101
COc1ccc(C)cc1S(=O)(=O)N(CC(=O)NCc1ccc(Cl)cc1)Cc1ccccc1 | 87 | 104 | 65 | 69 | 83
O=C(N/N=C/C=C\c1ccccc1[N+](=O)[O-])c1cccs1 | / | / | 76 | 79 | /
COc1ccc(/C=N/NC(=O)c2nc(Cl)c(Cl)c(N)c2Cl)cc1COc1ccc(F)cc1F | / | / | 2.0* | 5 | /
Cc1ccccc1CS(=O)(=O)c1snnc1C | / | / | 96 | 91 | /
Cc1ccc2[nH]c3c(c2c1)CN(C(=O)CN1c2ccc(F)cc2CCC1C)CC3 (stereo not given) | 63 | 11* | 12 | 15 | 95
CCc1ccc(OCC(=O)NC(NC(=S)Nc2ccc(Cl)cc2)C(Cl)(Cl)Cl)cc1 (stereo not given) | / | / | 25 | 8 | /
CC1CN(c2nc3c(c(=O)n(Cc4ccc(Cl)c(Cl)c4)c(=O)n3C)n2C)CC(C)O1 (stereo not given) | 90 | 96 | 63 | 57 | 88
COc1ccc(/C=C\C(=O)CC(O)(c2ccccc2)C(F)(F)F)cc1 (stereo not given) | 87 | 1.2* | 10 | 11 | 88
CC(=O)N(C)C1=C(N2CCOCC2)C(=O)c2ccccc2C1=O | / | / | 0.7* | 0.8* | /
Oc1ccccc1C1Nc2cccc3cccc(c23)N1 | 78 | 34* | 88 | 102 | 88
C=CCNc1nc(N(c2ccccc2)c2ccccc2)nc(-n2ccnc2)n1 | 77 | 54 | 93 | 95 | 88
Brc1ccc(OCc2nnc3n2CCC3)cc1 | / | / | 93 | 99 | /
COc1ccc(C(CCNCc2ccc(F)cc2)c2ccc(F)cc2)cc1 (stereo not given) | / | / | 1.2* | 1.2* | /
Cc1cc(C)n(-c2nc(SCC(=O)Nc3nccs3)c3c4c(sc3n2)COC(C)(C)C4)n1 | 61 | 47 | 73 | 84 | 69
SMILES | HUVEC prolif 384 | H69AR growth 86K | bCat KO growth | HCT116 PTEN-null | Fibroblast inh
C=CCNC(=S)NNC(=O)c1csc(C)c1C | / | / | 97 | 96 | /
COc1ccc2cc3cc(C(=O)NCc4ccco4)oc3nc2c1 | 74 | 93 | 91 | 85 | 107
CC(Oc1ccc(Cl)cc1Cl)c1nc(-c2ccc(NC(=O)c3ccncc3)cc2)no1 (stereo not given) | 50 | 25* | 12 | 15 | 82
O=C(Nc1nnc(-c2ccc3c(c2)CCCC3)o1)c1ccc(Cl)cc1Cl | 29* | 52 | 50 | 52 | 89
CC(C)(C)c1nn(-c2ccccc2)c2[nH]c(=O)c(CNCc3ccc4c(c3)OCO4)cc12 | 4.6* | 1.1* | 13 | 11 | 63
N=c1c2c(-c3ccccc3)c(-c3ccccc3)n(Cc3ccccc3)c2ncn1CCO | 3.3* | 1.9* | 1.2* | 1.6* | 22*

From PubChem
